Conditions in all cases: Cell membrane
Experiment [1] concerns the target T1, Adenosine receptor A1 (Homo sapiens) (UniProt P30542).
T1 sequence (whole entry): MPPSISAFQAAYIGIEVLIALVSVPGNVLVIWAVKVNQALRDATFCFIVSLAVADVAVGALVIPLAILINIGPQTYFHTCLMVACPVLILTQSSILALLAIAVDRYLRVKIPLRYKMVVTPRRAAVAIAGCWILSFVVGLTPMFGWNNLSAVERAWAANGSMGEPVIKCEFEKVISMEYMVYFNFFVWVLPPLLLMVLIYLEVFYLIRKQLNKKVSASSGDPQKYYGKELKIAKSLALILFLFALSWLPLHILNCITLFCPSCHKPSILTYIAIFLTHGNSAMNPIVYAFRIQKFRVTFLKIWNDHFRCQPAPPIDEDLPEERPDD
In words: Displacement of [3H]DPCPX from human adenosine A1 receptor expressed in CHO cell membranes at 1 uM incubated for 60 mins by scintillation counting method. A general note: In a radioligand displacement assay an active substance lowers the binding of a labelled ligand.

The target in experiment [2] is T2, Adenosine receptor A2b (Homo sapiens) (UniProt P29275).
T2 sequence (whole entry): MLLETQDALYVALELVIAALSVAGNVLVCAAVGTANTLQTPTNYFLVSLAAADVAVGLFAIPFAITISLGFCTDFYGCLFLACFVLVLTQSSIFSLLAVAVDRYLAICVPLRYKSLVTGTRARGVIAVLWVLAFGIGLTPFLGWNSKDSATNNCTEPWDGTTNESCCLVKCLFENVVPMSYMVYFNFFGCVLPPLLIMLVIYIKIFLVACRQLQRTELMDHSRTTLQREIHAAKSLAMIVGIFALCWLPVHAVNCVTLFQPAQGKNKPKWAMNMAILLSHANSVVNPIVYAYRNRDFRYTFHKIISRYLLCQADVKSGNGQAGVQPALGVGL
In words: Displacement of [3H]DPCPX from human adenosine A2B receptor expressed in HEK293 cell membranes at 1 uM incubated for 30 mins by scintillation counting method.

Experiment [3] addresses T3, Adenosine receptor A3 (Homo sapiens) (UniProt P0DMS8).
T3 sequence (whole entry): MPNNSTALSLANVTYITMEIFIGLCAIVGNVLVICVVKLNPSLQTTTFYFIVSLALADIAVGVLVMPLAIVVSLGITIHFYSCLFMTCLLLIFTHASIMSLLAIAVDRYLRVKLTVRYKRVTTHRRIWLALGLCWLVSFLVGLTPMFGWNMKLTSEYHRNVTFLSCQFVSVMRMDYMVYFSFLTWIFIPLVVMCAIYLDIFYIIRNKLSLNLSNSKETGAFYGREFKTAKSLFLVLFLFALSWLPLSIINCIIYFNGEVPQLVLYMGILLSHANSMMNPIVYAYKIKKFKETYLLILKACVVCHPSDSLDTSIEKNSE
In words: Displacement of [3H]NECA from adenosine A3 receptor expressed in human HeLa cell membranes at 1 uM incubated for 180 mins by scintillation counting method. The method, boiled down: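 hA3AR in HeLa membranes (3 pmol/mg protein) with 10 nM [3H]NECA (KD 8.7 nM); nonspecific binding with 100 μM R-PIA; incubated 180 min at 25 °C, washed, filtered, radioactivity counted.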

For experiment [4], the target named is Adenosine receptor A2a (Homo sapiens) (UniProt P29274). In words: Displacement of [3H]ZM2421385 from adenosine A2A receptor expressed in human HeLa cell membranes at 1 uM incubated for 30 mins by scintillation counting method.
Adenosine receptor A2a (Homo sapiens), sequence (P29274 whole entry): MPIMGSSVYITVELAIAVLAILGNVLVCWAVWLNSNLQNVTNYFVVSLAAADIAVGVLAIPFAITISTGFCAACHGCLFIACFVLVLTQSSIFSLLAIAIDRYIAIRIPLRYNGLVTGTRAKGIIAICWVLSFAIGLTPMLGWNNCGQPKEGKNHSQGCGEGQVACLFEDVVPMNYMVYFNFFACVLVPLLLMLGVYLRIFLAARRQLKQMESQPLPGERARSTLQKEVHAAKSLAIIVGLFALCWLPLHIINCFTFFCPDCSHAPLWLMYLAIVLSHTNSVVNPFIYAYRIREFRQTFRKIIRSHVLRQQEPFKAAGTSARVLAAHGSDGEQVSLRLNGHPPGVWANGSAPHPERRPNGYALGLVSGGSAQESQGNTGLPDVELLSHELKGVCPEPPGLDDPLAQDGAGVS

As for `CC1=C(C(=O)OC(C)C)[C@H](c2ccco2)NC(=S)N1`, the inhibition came to 10% in experiment [1], 12% in experiment [2], 2% in experiment [3] and 6% in experiment [4].
In the same order, the values of `CCOC(=O)C1=C(C)NC(=O)N[C@H]1c1ccsc1` are 5%, 19%, 3% and 21%.
In the same order, the values of `CC1=C(C(=O)OC(C)(C)C)C(c2ccco2)NC(=S)N1` (racemic) are 3%, 9%, 9% and 1%.
Take `CC1=C(C(=O)OC(C)(C)C)C(c2cccs2)NC(=O)N1` (racemic): the inhibition in experiment [1] was found to be 26%; in experiment [2] it was 38%; in experiment [3] it was 7%; in experiment [4], 10%.
On to `CC1=C(C(=O)OC(C)(C)C)C(c2ccsc2)NC(=O)N1` (racemic), for which the inhibition in experiment [1] is 15%; in experiment [2] (filed as antagonist), 47%; in experiment [3], 1%; in experiment [4] it was 5%.
In the case of `CC1=C(C(=O)OC(C)C)C(c2ccco2)NC(=O)N1C` (racemic), the inhibition in experiment [4] was determined as 37%.
In experiment [3], `CC1=C(C(=O)OC(C)C)C(c2cccs2)NC(=O)N1C` (racemic) yielded an inhibition of 17%.
In experiment [2], `CC1=C(C(=O)OC(C)C)C(c2ccoc2)NC(=O)N1C` (racemic) had an inhibition of 37%.
As for `CC1=C(C(=O)OC(C)C)C(c2ccsc2)NC(=O)N1C` (racemic), the inhibition in experiment [1] was 35%; in experiment [2] (filed as antagonist), 51%; in experiment [4] it was 22%.
On to `CC1=C(C(=O)OCC(C)C)C(c2ccco2)NC(=S)N1` (racemic), for which the inhibition came out at 7% in experiment [1], 18% in experiment [2], 10% in experiment [3] and 30% in experiment [4].
In the case of `CC1=C(C(=O)OCc2ccccc2)C(c2ccco2)NC(=S)N1` (racemic), the inhibition in experiment [1] turned out to be 32%; in experiment [2] (filed as antagonist) it was 41%; in experiment [3] it was 4%; in experiment [4], 12%.
In the same order, the values of `CC1=C(C(=O)OCc2ccccc2)C(c2ccsc2)NC(=O)N1` (racemic) are 57%, 44%, 25% and 21%.
Molecule `CCCOC(=O)C1=C(C)NC(=O)NC1c1ccco1` (racemic) gave an inhibition in experiment [3] of 3%.
`CCCOC(=O)C1=C(C)NC(=S)NC1c1ccco1` (racemic): the inhibition is 1% in experiment [1], 46% in experiment [2] (filed as antagonist), 1% in experiment [3] and 2% in experiment [4].
Consider `CCOC(=O)C1=C(C)N(C)C(=O)NC1c1ccco1` (racemic), for which, in experiment [4], the inhibition is 1%.
Turning to `CCOC(=O)C1=C(C)N(C)C(=O)NC1c1cccs1` (racemic), the inhibition is 1% in experiment [1], 2% in experiment [3] and 1% in experiment [4].
Take `CCOC(=O)C1=C(C)N(C)C(=O)NC1c1ccsc1` (racemic): the values for the inhibition in experiment [1], in experiment [2] (filed as antagonist) and in experiment [4] were 32%, 53% and 23%, respectively.
As to `CCOC(=O)C1=C(C)NC(=O)NC1c1cccs1` (racemic), in experiment [2] (filed as antagonist), the inhibition turned out to be 41%.
For the molecule `COC(=O)C1=C(C)NC(=O)NC1c1cccs1` (racemic), the inhibition in experiment [1] came out at 6%; in experiment [2] it was 19%; in experiment [3] it was 3%; in experiment [4], 1%.
Take `COC(=O)C1=C(C)NC(=O)NC1c1ccoc1` (racemic): the inhibition in experiment [1] turned out to be 8%; in experiment [2] (filed as antagonist), 42%; in experiment [3], 2%; in experiment [4], 3%.
Regarding `COC(=O)C1=C(C)NC(=O)NC1c1ccsc1` (racemic), the inhibition in experiment [1] was 7%; in experiment [2], 36%; in experiment [3], 3%; in experiment [4] it was 2%.

As a reminder, the inhibition is the change of the read-out against control, counted positive when it falls. Low values mean a weak effect, high ones a strong effect.

For the origin of these results see ChEMBL document CHEMBL4765483 (J Med Chem, 2021).
